The target in series [1] is Dual specificity mitogen-activated protein kinase kinase; MEK1/2 (Homo sapiens) (UniProt P36507+Q02750). Briefly: Inhibition of MEK phosphorylation in EGF-stimulated human MDA-MB-468 cells incubated for 2 hrs followed by 10 mins EGF stimulation by Western blotting analysis. In outline:
(§1)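 MDA-MB-468 cells grown to ~80% confluence, serum-starved 20 h, then given peptide at the indicated concentrations in serum-free medium for 2 h. EGF (50 ng/mL final) added for 10 min. Lysis in RIPA with protease/phosphatase inhibitors and 5 mM EDTA; ~20 μg protein run on 10% SDS-PAGE. Blots probed for phospho- and total MEK and ERK1/2, GAPDH loading control.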
A general note: In western blotting, separated proteins are transferred to a membrane and probed.

Series [2] can be described thus: Drug uptake in human HeLa cells assessed as cytosolic entry efficiency measured as fluorescence at 5 uM incubated for 2 hrs by flow cytometry relative to CPP9 (100%). It is filed as ADME, cell-based. In outline:
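HeLa cells seeded 24 h earlier, given 5 μM naphthofluorescein-labelled peptide in DMEM with 1% or 10% FBS, 37 °C, 2 h. Cells DPBS-washed, trypsinized, flow cytometry with 633-nm excitation, APC channel, 10,000 live-cell events gated. Signal read as cytosolic entry because NF is non-fluorescent in acidic compartments; mean ± SD of three independent experiments, relative to CPP9 (100%).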
On the technique in general: A flow cytometer gives signals particle by particle.

For series [3], the target named is T1, Growth factor receptor-bound protein 2 (Homo sapiens, UniProt P62993). Briefly: Binding affinity to Grb2-SH2 domain (unknown origin) expressed in Escherichia coli […] after 2 hrs by fluorescence polarization assay. In general terms: In fluorescence polarisation assays a small probe gives low polarisation when free and higher when bound to something large.
T1 sequence (P62993 whole entry, the tested form may be a part): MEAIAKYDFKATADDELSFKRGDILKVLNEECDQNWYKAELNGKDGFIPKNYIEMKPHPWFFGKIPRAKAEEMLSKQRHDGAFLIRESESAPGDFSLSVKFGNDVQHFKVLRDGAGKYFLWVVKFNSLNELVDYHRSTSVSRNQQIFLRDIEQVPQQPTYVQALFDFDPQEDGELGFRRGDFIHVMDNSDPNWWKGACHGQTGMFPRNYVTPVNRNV

Series [4] can be described thus: Metabolic stability of the compound in human MDA-MB-468 cells assessed as protein-tyrosine phosphatase-mediated endogenous dephosphorylation incubated for 2 hrs. It is filed as ADME, cell-based. As to conditions: mda-mb-468, 2 h.
Series [5] has as its system MDA-MB-468. Briefly: Effect on intracellular MEK expression in EGF-stimulated human MDA-MB-468 cells incubated for 2 hrs followed by 10 mins EGF stimulation by Western blotting analysis. It is filed as functional, cell-based. In short, it runs like this: as §1
Series [6] concerns the target Mitogen-activated protein kinase; ERK1/ERK2 (Homo sapiens) (UniProt P27361+P28482). The series can be described thus: Inhibition of ERK1/2 phosphorylation in EGF-stimulated human MDA-MB-468 cells incubated for 2 hrs followed by 10 mins EGF stimulation by Western blotting analysis. In short, it runs like this:
as §1

Series [7] concerns the target T1, Growth factor receptor-bound protein 2. Briefly: Binding affinity to Grb2-SH2 domain (unknown origin) expressed in Escherichia coli […] after 1 hr by fluorescence polarization assay. As to conditions: in the assay text read “after 2 hrs” for “after 1 hr”. In short, it runs like this:
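GST-Grb2 SH2 domain expressed in E. coli BL21(DE3), glutathione-Sepharose purified. […] IC50 from four-parameter logistic fit of FP versus peptide concentration, three sets of experiments.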

The structures appear in SMILES notation. Activity calls are given as the source filed them. No cut-off for these calls is given here.

Sequence of Dual specificity mitogen-activated protein kinase kinase; MEK1/2 (Homo sapiens) (P36507 whole entry, looked up): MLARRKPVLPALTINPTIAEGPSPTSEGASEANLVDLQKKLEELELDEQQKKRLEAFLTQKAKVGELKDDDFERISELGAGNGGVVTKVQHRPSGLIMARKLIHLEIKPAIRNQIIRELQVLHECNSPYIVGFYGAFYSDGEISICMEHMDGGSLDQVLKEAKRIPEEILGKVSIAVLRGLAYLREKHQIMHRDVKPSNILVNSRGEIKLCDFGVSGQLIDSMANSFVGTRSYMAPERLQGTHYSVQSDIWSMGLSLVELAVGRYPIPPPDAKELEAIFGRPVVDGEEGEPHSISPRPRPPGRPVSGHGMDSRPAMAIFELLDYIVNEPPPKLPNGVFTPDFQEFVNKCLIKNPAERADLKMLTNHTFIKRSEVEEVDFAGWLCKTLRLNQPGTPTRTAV
Sequence of Dual specificity mitogen-activated protein kinase kinase; MEK1/2 (Homo sapiens) (Q02750 whole entry, looked up): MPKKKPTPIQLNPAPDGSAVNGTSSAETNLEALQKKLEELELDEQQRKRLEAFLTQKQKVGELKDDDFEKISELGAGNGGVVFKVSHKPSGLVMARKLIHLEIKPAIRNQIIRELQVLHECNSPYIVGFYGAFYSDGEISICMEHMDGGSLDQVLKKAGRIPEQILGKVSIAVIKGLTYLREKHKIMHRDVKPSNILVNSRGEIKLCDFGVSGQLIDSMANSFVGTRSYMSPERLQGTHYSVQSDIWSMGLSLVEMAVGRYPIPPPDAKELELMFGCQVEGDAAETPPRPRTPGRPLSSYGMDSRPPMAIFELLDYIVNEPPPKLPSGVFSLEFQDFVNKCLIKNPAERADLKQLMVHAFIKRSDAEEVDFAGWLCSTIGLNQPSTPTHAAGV
Sequence of Mitogen-activated protein kinase; ERK1/ERK2 (Homo sapiens) (P27361 whole entry, looked up): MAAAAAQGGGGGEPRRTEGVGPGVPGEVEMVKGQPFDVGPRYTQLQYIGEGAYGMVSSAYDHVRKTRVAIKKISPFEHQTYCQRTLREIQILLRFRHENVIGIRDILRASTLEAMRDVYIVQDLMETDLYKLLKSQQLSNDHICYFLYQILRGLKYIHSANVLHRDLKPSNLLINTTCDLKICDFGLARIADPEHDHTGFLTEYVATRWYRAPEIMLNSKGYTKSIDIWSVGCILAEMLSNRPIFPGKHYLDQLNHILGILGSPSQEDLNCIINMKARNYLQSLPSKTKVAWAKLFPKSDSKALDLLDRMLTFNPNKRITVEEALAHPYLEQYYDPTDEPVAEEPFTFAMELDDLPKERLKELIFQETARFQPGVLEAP
Sequence of Mitogen-activated protein kinase; ERK1/ERK2 (Homo sapiens) (P28482 whole entry, looked up): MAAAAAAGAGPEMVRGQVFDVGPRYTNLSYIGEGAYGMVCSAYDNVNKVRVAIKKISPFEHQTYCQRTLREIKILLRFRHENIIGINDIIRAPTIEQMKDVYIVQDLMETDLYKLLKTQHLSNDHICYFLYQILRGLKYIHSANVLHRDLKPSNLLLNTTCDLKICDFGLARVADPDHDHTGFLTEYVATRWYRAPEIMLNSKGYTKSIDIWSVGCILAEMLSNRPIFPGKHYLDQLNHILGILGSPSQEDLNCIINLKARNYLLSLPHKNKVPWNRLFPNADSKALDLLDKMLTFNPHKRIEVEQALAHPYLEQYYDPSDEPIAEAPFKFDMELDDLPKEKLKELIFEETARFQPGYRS

One may read the IC50 as the concentration that gives 50% inhibition. A higher IC50 goes with a need for much substance. On to `CC(C)[C@@H]1NC(=O)[C@H](Cc2ccc(OP(=O)(O)O)cc2)NC(=O)[C@H](CCCNC(=N)N)NC(=O)[C@H](CCCNC(=N)N)NC(=O)[C@@H]2CCCN2C(=O)[C@H]2CCCN2C(=O)[C@@H](C)NC(=O)[C@H](C)NC(=O)[C@H](Cc2ccccc2)NC(=O)[C@H](CC(=O)NCCOCCOCC(=O)N[C@@H](CCCCNC(=O)c2ccc3c(c2)C(=O)OC32c3ccc4cc(O)ccc4c3Oc3c2ccc2cc(O)ccc32)C(N)=O)NC1=O`, for which the inhibition result in series [1] is “inactive”. For the same compound, the RFU in series [2] worked out at 2%. Moreover, in series [3], the IC50 was determined as 0.1 µM.

In the case of `CC(C)[C@@H]1NC(=O)[C@H](Cc2ccc(O)cc2)NC(=O)[C@H](CCCNC(=N)N)NC(=O)[C@H](CCCNC(=N)N)NC(=O)[C@@H]2CCCN2C(=O)[C@H]2CCCN2C(=O)[C@@H](CCCNC(=N)N)NC(=O)[C@H](Cc2ccc3ccccc3c2)NC(=O)[C@H](Cc2ccccc2)NC(=O)[C@H](CC(=O)NCCOCCOCC(=O)N[C@@H](CCCCNC(=O)c2ccc3c(c2)C(=O)OC32c3ccc4cc(O)ccc4c3Oc3c2ccc2cc(O)ccc32)C(N)=O)NC1=O`, the inhibition result in series [1] is “inactive”. Moreover, in series [2], the RFU came out at 34%. The same compound showed an IC50 in series [3] of over 10 µM.

With `CC(C)[C@@H]1NC(=O)[C@H](Cc2ccc(OP(=O)(O)O)cc2)NC(=O)[C@H](CCCNC(=N)N)NC(=O)[C@H](CCCNC(=N)N)NC(=O)[C@@H]2CCCN2C(=O)[C@H]2CCCN2C(=O)[C@@H](CCCNC(=N)N)NC(=O)[C@H](Cc2ccc3ccccc3c2)NC(=O)[C@H](Cc2ccccc2)NC(=O)[C@H](CC(=O)NCCOCCOCC(=O)N[C@@H](CCCCNC(=O)c2ccc3c(c2)C(=O)OC32c3ccc4cc(O)ccc4c3Oc3c2ccc2cc(O)ccc32)C(N)=O)NC1=O`, the Stabilty result in series [4] is listed as “Unstable”. Moreover, the result in series [5] was inactive. Besides, the inhibition result in series [6] is “inactive”. Also, in series [1], the inhibition entry is “Active”. In addition, in series [2], the RFU came to 49%. For the same compound, the IC50 in series [7] came out at 0.4 µM.

Source of the values: ChEMBL document CHEMBL4665872, “Rational design of cell-permeable cyclic peptides containing a d-Pro-l-Pro motif” (Bioorg Med Chem, 2020).
